# Rows were chosen to be rich in hits. Some 2% of all compounds tested hit in one or more screens of this group.
# LMPTP block – LMPTP (human) inhibition. inhibition, % at 20 µM. recombinant LMPTP-A, OMFP fluorogenic substrate, fluorescence intensity. 360,000 compounds, 0.22% hits. P24666;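 active = compounds that cut the enzyme signal by at least half of the control window in the single-dose screen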
#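 Test system: LMPTP-A phosphatase enzyme. Amount: LMPTP-A at 0.625 nM final in the reaction. Reagent: OMFP substrate, 400 µM final. Times: 50 min at room temperature. Signal: endpoint fluorescence intensity from OMFP dephosphorylation. Read-out basis: % inhibition. Benchmarks: no-enzyme and uninhibited controls.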
# Scp-1 inhibitor – blocks human Scp-1 phosphatase activity. Q9GZU7. Recombinant Scp1, phosphopeptide, malachite green phosphate absorbance. inhibition, % at 20 µM. 340,000 compounds, 0.88% hits. AID 493091;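 active = inhibition above about 50% at 20 µM, limit read from the data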
#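 System: SCP-1 catalytic domain; Reagent: Phospho 17-mer peptide substrate; Doses: one concentration, 20 µM, with 1.0% DMSO; Incubation: 45 min room-temperature reaction, 5 min colour, 30 min stabiliser; Signal: Phosphate-binding colour reagent, absorbance read at 630 nm.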
# STEP block – STEP (human) phosphatase inhibition; P54829; recombinant STEP, OMFP fluorogenic substrate, fluorescence; inhibition, % at 20 µM; 360,000 compounds, 0.25% hits;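 active = inhibition at 20 µM, scaled per plate between control wells, above about 37%, limit read from the data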
# Target sequence (P54829 whole entry, looked up): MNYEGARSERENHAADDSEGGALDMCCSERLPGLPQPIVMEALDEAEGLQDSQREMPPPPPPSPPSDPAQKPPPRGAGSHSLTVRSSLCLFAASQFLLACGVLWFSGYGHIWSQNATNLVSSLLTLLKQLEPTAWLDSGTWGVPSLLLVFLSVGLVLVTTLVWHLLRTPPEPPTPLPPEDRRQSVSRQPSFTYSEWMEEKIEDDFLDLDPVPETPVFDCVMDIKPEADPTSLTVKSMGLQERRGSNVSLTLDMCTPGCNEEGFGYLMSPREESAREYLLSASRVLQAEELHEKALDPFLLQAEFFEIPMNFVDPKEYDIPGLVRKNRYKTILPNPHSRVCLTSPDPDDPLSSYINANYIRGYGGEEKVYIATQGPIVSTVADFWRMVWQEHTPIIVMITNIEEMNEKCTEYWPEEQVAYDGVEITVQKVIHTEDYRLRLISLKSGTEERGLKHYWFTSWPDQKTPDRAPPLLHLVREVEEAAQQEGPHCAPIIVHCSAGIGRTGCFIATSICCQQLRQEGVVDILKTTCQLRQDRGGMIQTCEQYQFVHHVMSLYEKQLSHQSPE
#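 System: STEP phosphatase, cell-free reaction; Buffer or medium: Bis-Tris pH 6.0 buffer with DTT, detergent; Incubation: 20 min at room temperature, dark; Measured by: fluorescence, 480/540 nm.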
# DNMT1 inh – DNMT1 (human) enzyme inhibition; 360,000 compounds, 0.83% hits; DNMT1 molecular beacon, Hinp1I cleavage, fluorescence; inhibition (reported as % activation of signal), % at 10 µM; AID 588458; P26358; in the data active = inhibition above about 50%
# Rpn11 block – Rpn11 (human) deubiquitinase inhibition. human 26S proteasome, Ub4-pepOG fluorescence polarization; 20S core pre-blocked with epoxomicin. inhibition, % at 20 µM. 360,000 compounds, 0.59% hits;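 active = inhibition at 20 µM, scaled to each plate's controls, above about 33%, limit read from the data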
# DNMT1 interf DR – counter-screen for DNMT1 inhibitors: spectral interference, dose response; molecular beacon fluorescence; shares compounds with DNMT1 inh; 200 tested, under 10 active; IC50, µM; AID 602382; call rule not given here
# DNMT1 inh conf – DNMT1 inhibition confirmation, single concentration. AID 602385. DNMT1 molecular beacon HinP1I cleavage, fluorescence. 2,300 compounds, 8% hits. inhibition, % at 10 µM. shares compounds with DNMT1 inh;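 active = average inhibition of at least 30% in the single-concentration confirmation test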
# DNMT1 interf – counter-screen for DNMT1 inhibitors: spectral interference | shares compounds with DNMT1 inh | DNMT1 molecular beacon spectral interference counterscreen, fluorescence 485/520 | activation (fluorescence interference), % at 10 µM | 2,300 compounds, 1% hits | AID 602387;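 active = activation of at least 30% at 10 µM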;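 note: DNMT1 catalytic domain with a HinP1I cleavage step and a FAM/dabcyl DNA beacon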
# Hits are given with their value; – = inactive; · = no result given.
SMILES,LMPTP block,Scp-1 inhibitor,STEP block,DNMT1 inh,Rpn11 block,DNMT1 inh conf,DNMT1 interf,others
O=C(NCCc1ccccc1)c1ccc2c(c1)S(=O)(=O)c1cc(Cl)ccc1C2=O,–,–,–,–,–,·,·,
C=C(C)C(=O)Nc1cccc(C2=NOC3(C2)C[C@@H](C(N)=O)N(C(=O)/C=C/C=C/C)C3)c1 (stereo partly specified),–,75.3,–,105.2,–,89.5,–,DNMT1 interf DR=–
O=C(NCC1CCCO1)c1ccccc1NS(=O)(=O)c1cc([N+](=O)[O-])ccc1Cl (stereo unspecified),–,–,–,–,–,·,·,
CC1(C)CC(N=c2cc(-c3ccccc3)oc3ccc(Cl)cc23)CC(C)(C)N1,–,–,–,75.1,–,32.9,–,DNMT1 interf DR=–
COc1ccc(N2CCCC2=O)cc1S(=O)(=O)N1CCOCC1,–,·,–,72.0,–,–,–,
O=NN(CC(=O)NNc1ccccc1)CC(=O)NNc1ccccc1,–,·,–,–,–,·,·,
CN(C(=O)COC(=O)c1ccccc1Cc1ccccc1)c1c(N)n(Cc2ccccc2)c(=O)[nH]c1=O,–,–,–,89,–,–,–,
O=C(O)CSc1cc(C(=O)c2ccccc2O)cn2c(=O)c3c4c(sc3nc12)CCCC4,–,66.0,95.5,73.4,–,60.6,–,DNMT1 interf DR=–
CCC(C)NC(=O)COC(=O)c1ccccc1OCC(=O)Nc1ccc(Br)cc1 (stereo unspecified),–,–,–,50.9,–,–,–,
O=C(COc1ccc(Cl)cc1Cl)Nc1ccc(C(=O)Nc2ccccc2C(=O)O)cc1,–,–,–,83.7,–,–,–,
CCN(CCO)c1ccc(Nc2cc(-c3ccc(-c4ccccc4)cc3)ncn2)cc1,–,·,–,–,–,·,·,
Cn1c(CNC(=O)c2ccco2)nnc1SCC(=O)Nc1ccc(Cl)cc1,–,–,–,–,–,·,·,
CC/C=C/C(=O)N1CC2(CC(c3cccc(NC(=O)CCCCC)c3)=NO2)C[C@H]1C(N)=O (stereo partly specified),–,–,–,–,–,·,·,
Nc1cc2c(cc1[N+](=O)[O-])OCCO2,–,–,–,–,–,·,·,
CCOc1ccc(-c2nnc3sc(COc4ccc(Cl)cc4)nn23)cc1,–,–,–,58.2,–,–,–,
C=CC(=O)Nc1cccc(Oc2ccnc(Nc3ccc(N4CCN(C)CC4)cc3)n2)c1,–,–,–,–,–,·,·,
COc1ccc(CNC(=O)C2CC(c3ccccc3C(F)(F)F)=NO2)cc1 (stereo unspecified),–,–,–,72.0,–,–,–,
Cc1cccc(C)c1NC(=O)COc1ccc2c(C)c(Cc3ccccc3)c(=O)oc2c1C,–,–,–,56.7,–,–,–,
COC(=O)c1c(NC(=O)Cc2ccc(OC)c(S(=O)(=O)N3CCOCC3)c2)sc(C)c1C,–,–,–,–,–,·,·,
Nc1c(C(=O)C2CC2)sc2nc(-c3ccccc3)cc(C(F)(F)F)c12,–,–,–,67.6,–,50.9,37.5,
COc1ccc(NC(=S)N2CCC(C(=O)c3ccc(C)cc3)CC2)cc1,–,–,–,81,–,–,–,
O=C(Nc1nccs1)c1ccc(-c2ccc(Cl)cc2)o1,–,–,–,–,–,·,·,
CC(=O)c1ccc(N=C2SCCCN2C(=O)C2CCCC2)cc1,–,–,–,–,–,·,·,
C=C(C)C(=O)Nc1cccc(C2=NOC3(C2)C[C@H](C(N)=O)N(C(=O)CC)C3)c1 (stereo partly specified),–,63.8,–,98.8,–,55.2,–,DNMT1 interf DR=–
CN(C)c1ccc(CNC(=O)C2(C)Cc3c(-c4cccc(C(F)(F)F)c4)ccnc3O2)cc1 (stereo unspecified),–,·,–,–,–,·,·,
SMILES,LMPTP block,Scp-1 inhibitor,STEP block,DNMT1 inh,Rpn11 block,DNMT1 inh conf,DNMT1 interf,others
CC(=O)c1sc(NC(=O)COc2ccc(Cl)cc2C)nc1C,–,–,–,–,–,·,·,
CCOc1ccccc1N1Cc2cc(C)c(C)cc2C1,–,–,–,53.6,–,–,–,
O=C1Cc2cccc(=O)c(O)c2C(=O)O1,–,·,–,80.8,–,–,–,
S=C(Nc1ccc(Cl)cc1)c1sc(N2CCCCC2)nc1N1CCOCC1,–,–,–,–,–,·,·,
CCc1ccc(NC(=O)C(C)Sc2ccc(S(=O)(=O)N3CCN(C)CC3)cn2)cc1 (stereo unspecified),–,–,–,–,–,·,·,
C/C=C/C=C/C(=O)N1CC2(CC(c3cccc(NC(=O)CCCCC)c3)=NO2)C[C@H]1C(N)=O (stereo partly specified),–,–,–,65.8,–,–,–,
O=C(O)c1cscc1-c1cccc2ccccc12,–,·,–,–,–,·,·,
O=C1CCCC(O)=C1N=Nc1ccc(C(=O)O)cc1,–,75.7,–,82.9,–,–,–,
Cc1ccc(NC(=O)CSc2ncccc2C(=O)Oc2cccc([N+](=O)[O-])c2)cc1Cl,–,–,–,53.0,–,–,–,
N#C/C(=C\c1cccs1)c1nc2ccccc2[nH]1,–,–,–,–,–,·,·,
CC1=C(C(=O)N(C(C)C)C(C)C)CC(CC(=O)NCCN2CCOCC2)C(=O)N1CCC1=CCCCC1 (stereo unspecified),–,·,–,–,–,·,·,
C=CC[C@@H](CC(=O)N[C@@H](CO)Cc1ccccc1)C(=O)NC[C@@H](OC(=O)[C@@H](CC=C)Cc1ccc(F)cc1)c1ccccc1,–,–,–,66,–,–,–,
CCC(=O)C1CCCN(C(=O)c2ccc(OC3CCN(C(=O)c4cccnc4)CC3)cc2)C1 (stereo unspecified),–,–,–,–,–,·,·,
CCCCCCn1cc(CN2CC(N3CCCC3)CS2(=O)=O)nn1 (stereo unspecified),–,·,·,·,·,·,·,
c1coc(-c2ccc3nncn3c2)c1,–,·,–,102.4,–,75.6,–,DNMT1 interf DR=–
CCC1Oc2ccccc2N(CC(=O)NCc2ccco2)C1=O (stereo unspecified),–,–,–,–,–,·,·,
COCC(=O)N[C@H]1C=C[C@@H](CC(=O)OC)O[C@@H]1CO,–,·,·,·,·,·,·,
COCCCN(C(=O)c1cc2c(s1)CCC2)c1c(N)n(Cc2ccccc2)c(=O)[nH]c1=O,–,–,–,–,–,·,·,
CCCNC(=O)c1cc(C2CCCCN2C(=O)c2ccc(OC)cc2)on1 (stereo unspecified),–,·,–,–,–,·,·,
O=C(/C=C/c1ccco1)N1CCN(S(=O)(=O)c2ccc(F)c(F)c2F)CC1,–,–,–,–,–,·,·,
C=CCC[C@@H](Cc1ccc(F)cc1)C(=O)OC[C@@H](Cc1c[nH]c2ccccc12)NC(=O)[C@@H](CC=C)CC(=O)N[C@H](CO)Cc1ccccc1,60,–,–,74,–,–,–,
C=CCn1c(SCC(=O)NC2CCCC2)nc2scc(-c3ccco3)c2c1=O,–,–,–,51.9,–,–,–,

# Screens from PubChem.
